{"source": "paper PMC9299227", "about": "(Diabetes, Obesity & Metabolism, 2021)", "key": {"[1]": {"test_system": "Japanese participants with type 2 diabetes", "assay": "Fasting plasma glucose, change from baseline versus placebo", "assay_type": "in vivo, human", "settings": "P < .0001", "procedure,_shortened": "(§1)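 Randomized, participant- and investigator-blind, placebo-controlled trial. Adults aged 20-70 with T2D for ≥1 year and BMI 20-35 kg/m2; metformin or DPP-4 inhibitor withdrawn ≥28 days before dosing. Once-weekly SC abdominal-wall injections for 8 weeks, rotating four sites. Escalation: 5 mg fixed; 2.5→5→10 mg; 5→10→15 mg. Change from baseline by mixed-effects model (regimen fixed, participant random, day and regimen-by-day terms); LS means, 95% CI, P<.05.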"}, "[2]": {"test_system": "Japanese participants with type 2 diabetes", "assay": "Body weight, change from baseline versus placebo", "assay_type": "in vivo, human", "settings": "P < .0001", "procedure,_shortened": "as §1"}, "[3]": {"test_system": "Japanese participants with type 2 diabetes", "assay": "HbA1c, change from baseline versus placebo", "assay_type": "in vivo, human", "settings": "for HbA1c, LS mean decrease from baseline versus placebo: P < .0001", "procedure,_shortened": "as §1"}, "[4]": {"test_system": "Japanese participants with type 2 diabetes", "assay": "Safety and tolerability", "assay_type": "in vivo, human"}, "participants with T2D": {"test_system": "participants with T2D", "settings": "26 weeks, cited from earlier work"}, "[5]": {"assay": "Plasma tirzepatide pharmacokinetics, non-compartmental analysis", "assay_type": "in vivo", "settings": "human, sc, 5 mg", "procedure,_shortened": "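Noncompartmental PK on plasma drug levels after weekly SC abdominal dosing at 5 mg for weeks 1-8. Sampling spanned one 168-h interval after the day 1 dose and up to 840 h after the last dose on day 50. Steady-state CL/F and Vz/F were estimated as extravascular parameters and summarized descriptively by dose level.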"}, "[6]": {"test_system": "Japanese participants with type 2 diabetes", "assay": "Seven-point self-monitored plasma glucose", "assay_type": "in vivo, human", "settings": "week 2 to week 8, all doses of tirzepatide", "procedure,_shortened": "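Patients with T2D receive weekly SC injections of test compound (escalating to 5, 10 or 15 mg) or placebo into the abdominal wall for 8 weeks. Plasma glucose is self-monitored at seven time points across the day and profiled as an arithmetic mean at day 57. Change from baseline is analysed by mixed-effects model (regimen fixed, participant random) as LS means with 95% CI.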"}, "[7]": {"test_system": "Japanese participants with type 2 diabetes", "assay": "Serum lipids", "assay_type": "in vivo, human"}, "[8]": {"test_system": "Japanese participants with type 2 diabetes", "assay": "Meal intake and subjective appetite sensation", "assay_type": "in vivo, human", "procedure,_shortened": "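Once-weekly SC test compound (5, 10 or 15 mg groups, escalated) or placebo into the abdominal wall for 8 weeks. Standardized lunch and dinner are given and intake is recorded. Hunger, fullness, satiety and prospective food consumption are rated on a 100-mm VAS before and 4-5 h after the meal. Overall score is the mean of satiety, fullness, (100 − prospective consumption) and (100 − hunger).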"}, "[9]": {"settings": "5-mg group (5 mg weeks 1-8), SC once weekly, 8 weeks, N = 11"}, "[10]": {"settings": "10-mg group (2.5 mg weeks 1-2, 5 mg weeks 3-4, 10 mg weeks 5-8), SC once weekly, N = 12"}, "[11]": {"settings": "15-mg group (5 mg weeks 1-2, 10 mg weeks 3-6, 15 mg weeks 7-8), SC once weekly, N = 16"}}}
{"smiles": "CC[C@H](C)[C@H](NC(=O)[C@H](CC(C)C)NC(=O)[C@H](Cc1c[nH]c2ccccc12)NC(=O)[C@H](CCC(N)=O)NC(=O)[C@@H](NC(=O)[C@H](Cc1ccccc1)NC(=O)[C@H](C)NC(=O)[C@H](CCCCNC(=O)COCCOCCNC(=O)COCCOCCNC(=O)CC[C@H](NC(=O)CCCCCCCCCCCCCCCCCCC(=O)O)C(=O)O)NC(=O)[C@H](CCC(N)=O)NC(=O)[C@H](C)NC(=O)[C@@H](NC(=O)[C@H](CCCCN)NC(=O)[C@H](CC(=O)O)NC(=O)[C@H](CC(C)C)NC(=O)C(C)(C)NC(=O)[C@@H](NC(=O)[C@H](CO)NC(=O)[C@H](Cc1ccc(O)cc1)NC(=O)[C@H](CC(=O)O)NC(=O)[C@H](CO)NC(=O)[C@@H](NC(=O)[C@H](Cc1ccccc1)NC(=O)[C@@H](NC(=O)CNC(=O)[C@H](CCC(=O)O)NC(=O)C(C)(C)NC(=O)[C@@H](N)Cc1ccc(O)cc1)[C@@H](C)O)[C@@H](C)O)[C@@H](C)CC)[C@@H](C)CC)C(C)C)C(=O)N[C@@H](C)C(=O)NCC(=O)NCC(=O)N1CCC[C@H]1C(=O)N[C@@H](CO)C(=O)N[C@@H](CO)C(=O)NCC(=O)N[C@@H](C)C(=O)N1CCC[C@H]1C(=O)N1CCC[C@H]1C(=O)N1CCC[C@H]1C(=O)N[C@@H](CO)C(N)=O", "note": "[tirzepatide]", "values": [{"measurement": "Fasting plasma glucose, LS mean decrease from baseline versus placebo (95% CI)", "setting": "[1]; week 8, 5-mg group", "value": "52.7 (35.9‐69.6) mg/dL"}, {"measurement": "Fasting plasma glucose, LS mean decrease from baseline versus placebo (95% CI)", "setting": "[1]; week 8, 10-mg group", "value": "69.1 (52.3‐85.9) mg/dL"}, {"measurement": "Fasting plasma glucose, LS mean decrease from baseline versus placebo (95% CI)", "setting": "[1]; week 8, 15-mg group", "value": "68.9 (53.2‐84.6) mg/dL"}, {"measurement": "Body weight, LS mean decrease from baseline (95% CI) versus placebo", "setting": "[2]; week 8, 5-mg group", "value": "3.4 (2.0‐4.8) kg"}, {"measurement": "Body weight, LS mean decrease from baseline (95% CI) versus placebo", "setting": "[2]; week 8, 10-mg group", "value": "5.0 (3.6‐6.5) kg"}, {"measurement": "Body weight, LS mean decrease from baseline (95% CI) versus placebo", "setting": "[2]; week 8, 15-mg group", "value": "6.6 (5.3‐7.9) kg"}, {"measurement": "HbA1c, LS mean decreases from baseline versus placebo, across treatment groups", "setting": "[3]; 8 weeks, 95% CI 1.2%-1.9%, P < .0001 for all treatment groups", "value": "up to 1.6%"}, {"measurement": "HbA1c, LS mean decrease from baseline versus placebo", "setting": "[3]; week 8, 5-mg group, 95% CI 0.8%-1.5%", "value": 1.1, "unit": "%"}, {"measurement": "HbA1c, LS mean decrease from baseline versus placebo", "setting": "[3]; week 8, 10-mg group, 95% CI 0.9%-1.7%", "value": 1.3, "unit": "%"}, {"measurement": "HbA1c, LS mean decrease from baseline versus placebo", "setting": "[3]; week 8, 15-mg group, 95% CI 1.2%-1.9%", "value": 1.6, "unit": "%"}, {"measurement": "Abdominal discomfort, treatment-emergent adverse event", "setting": "[4]; [9]", "value": "0 n (%)"}, {"measurement": "Abdominal distension, treatment-emergent adverse event", "setting": "[4]; [9]", "value": "3 (27.3) n (%)"}, {"measurement": "Blood triglycerides increased, treatment-emergent adverse event", "setting": "[4]; [9]", "value": "0 n (%)"}, {"measurement": "Constipation, treatment-emergent adverse event", "setting": "[4]; [9]", "value": "0 n (%)"}, {"measurement": "Decreased appetite, treatment-emergent adverse event", "setting": "[4]; [9]", "value": "5 (45.5) n (%)"}, {"measurement": "Diarrhea, treatment-emergent adverse event", "setting": "[4]; [9]", "value": "0 n (%)"}, {"measurement": "Dyspepsia, treatment-emergent adverse event", "setting": "[4]; [9]", "value": "0 n (%)"}, {"measurement": "Headache, treatment-emergent adverse event", "setting": "[4]; [9]", "value": "0 n (%)"}, {"measurement": "Lipase increased, treatment-emergent adverse event", "setting": "[4]; [9]", "value": "0 n (%)"}, {"measurement": "Nausea, treatment-emergent adverse event", "setting": "[4]; [9]", "value": "1 (9.1) n (%)"}, {"measurement": "Viral upper respiratory tract infection, treatment-emergent adverse event", "setting": "[4]; [9]", "value": "1 (9.1) n (%)"}, {"measurement": "Vomiting, treatment-emergent adverse event", "setting": "[4]; [9]", "value": "1 (9.1) n (%)"}, {"measurement": "White blood cell count increased, treatment-emergent adverse event", "setting": "[4]; [9]", "value": "1 (9.1) n (%)"}, {"measurement": "Abdominal discomfort, treatment-emergent adverse event", "setting": "[4]; [10]", "value": "2 (16.7) n (%)"}, {"measurement": "Abdominal distension, treatment-emergent adverse event", "setting": "[4]; [10]", "value": "1 (8.3) n (%)"}, {"measurement": "Blood triglycerides increased, treatment-emergent adverse event", "setting": "[4]; [10]", "value": "0 n (%)"}, {"measurement": "Constipation, treatment-emergent adverse event", "setting": "[4]; [10]", "value": "8 (66.7) n (%)"}, {"measurement": "Decreased appetite, treatment-emergent adverse event", "setting": "[4]; [10]", "value": "6 (50.0) n (%)"}, {"measurement": "Diarrhea, treatment-emergent adverse event", "setting": "[4]; [10]", "value": "3 (25.0) n (%)"}, {"measurement": "Dyspepsia, treatment-emergent adverse event", "setting": "[4]; [10]", "value": "3 (25.0) n (%)"}, {"measurement": "Headache, treatment-emergent adverse event", "setting": "[4]; [10]", "value": "3 (25.0) n (%)"}, {"measurement": "Lipase increased, treatment-emergent adverse event", "setting": "[4]; [10]", "value": "1 (8.3) n (%)"}, {"measurement": "Nausea, treatment-emergent adverse event", "setting": "[4]; [10]", "value": "0 n (%)"}, {"measurement": "Vomiting, treatment-emergent adverse event", "setting": "[4]; [10]", "value": "1 (8.3) n (%)"}, {"measurement": "White blood cell count increased, treatment-emergent adverse event", "setting": "[4]; [10]", "value": "0 n (%)"}, {"measurement": "Abdominal discomfort, treatment-emergent adverse event", "setting": "[4]; [11]", "value": "4 (25.0) n (%)"}, {"measurement": "Abdominal distension, treatment-emergent adverse event", "setting": "[4]; [11]", "value": "0 n (%)"}, {"measurement": "Blood triglycerides increased, treatment-emergent adverse event", "setting": "[4]; [11]", "value": "1 (6.3) n (%)"}, {"measurement": "Constipation, treatment-emergent adverse event", "setting": "[4]; [11]", "value": "8 (50.0) n (%)"}, {"measurement": "Decreased appetite, treatment-emergent adverse event", "setting": "[4]; [11]", "value": "10 (62.5) n (%)"}, {"measurement": "Diarrhea, treatment-emergent adverse event", "setting": "[4]; [11]", "value": "5 (31.3) n (%)"}, {"measurement": "Dyspepsia, treatment-emergent adverse event", "setting": "[4]; [11]", "value": "0 n (%)"}, {"measurement": "Headache, treatment-emergent adverse event", "setting": "[4]; [11]", "value": "1 (6.3) n (%)"}, {"measurement": "Lipase increased, treatment-emergent adverse event", "setting": "[4]; [11]", "value": "2 (12.5) n (%)"}, {"measurement": "Nausea, treatment-emergent adverse event", "setting": "[4]; [11]", "value": "2 (12.5) n (%)"}, {"measurement": "Vomiting, treatment-emergent adverse event", "setting": "[4]; [11]", "value": "2 (12.5) n (%)"}, {"measurement": "White blood cell count increased, treatment-emergent adverse event", "setting": "[4]; [11]", "value": "1 (6.3) n (%)"}, {"measurement": "Tolerability", "setting": "[4]; all tirzepatide doses (5-, 10-, 15-mg groups), SC once weekly, 8 weeks", "value": "all tirzepatide doses were well tolerated"}, {"measurement": "Severe hypoglycemia or nocturnal hypoglycemia events", "setting": "[4]; all treatment groups, 8 weeks", "value": "No severe hypoglycemia or nocturnal hypoglycemia events were reported"}, {"measurement": "Injection-site or hypersensitivity AEs", "setting": "[4]; all treatment groups, SC abdominal wall, 8 weeks", "value": "No injection‐site or hypersensitivity AEs were reported"}, {"measurement": "Deaths or serious AEs", "setting": "[4]; all treatment groups, SC once weekly, 8 weeks", "value": "No deaths or serious AEs occurred during the study"}, {"measurement": "Systolic and diastolic blood pressure, mean predose", "setting": "[4]; participants treated with tirzepatide (Figure S3)", "value": "no significant changes in blood pressure"}, {"measurement": "Body weight reduction", "setting": "participants with T2D; 5-, 10-, and 15-mg doses versus placebo", "value": "significant, dose‐dependent reductions in body weight for the 5‐, 10‐, and 15‐mg doses of tirzepatide versus placebo"}, {"measurement": "HbA1c reduction", "setting": "participants with T2D; doses 1, 5, 10, and 15 mg, versus placebo", "value": "significant dose‐dependent reductions in HbA1c at all doses (1, 5, 10, and 15 mg) versus placebo"}, {"measurement": "Vd/F", "setting": "[5]", "value": 5.27, "unit": "L"}, {"measurement": "Seven-point SMPG daily profile compared with placebo", "setting": "[6]", "value": "improved overall daily SMPG profiles compared with placebo"}, {"measurement": "Triglyceride postdose (week 8), mean (SD)", "setting": "[7]; 5-mg group, predose (week 1) 204 (56) mg/dL", "value": "161 (51) mg/dL"}, {"measurement": "Triglyceride postdose (week 8), mean (SD)", "setting": "[7]; 10-mg group, predose (week 1) 172 (71) mg/dL", "value": "122 (38) mg/dL"}, {"measurement": "Triglyceride postdose (week 8), mean (SD)", "setting": "[7]; 15-mg group, predose (week 1) 173 (121) mg/dL", "value": "122 (55) mg/dL"}, {"measurement": "Overall appetite score", "setting": "[8]; average of four VAS scores, among treatment groups (Figure S5)", "value": "overall appetite score was not different among the treatment groups"}, {"measurement": "Hunger and fullness scores, visual analog scale, compared with placebo", "setting": "[8]; lunch and dinner, all tirzepatide dose levels (Figure S5)", "value": "numerically decreased hunger and fullness scores"}, {"measurement": "Percentage of meal intake compared with placebo", "setting": "[8]; week 8, standardized meals (Figure S4)", "value": "dose‐dependent decrease in the percentage of meal intake compared with placebo"}]}
